This is a sample that favours compounds with a hit; in the whole collection about 1.4% have one here.
TNAP act hi DEA: TNAP activators at high phosphate acceptor level, primary screen, biochemical, luminescence, uHTS. Alkaline phosphatase, tissue-nonspecific isozyme (Homo sapiens), P05186. purified TNAP, CDP-star luminescence, 1 M DEA, 30 min; hits give high values; 0 = EDTA background, 1 = DMSO-only activity. activation factor at 20 µM. 200,000 tested, under 10 active;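 active means activation factor at least 2 at 20 µM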
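Test system – human TNAP · Doses – 20 µM single point · Incubation – 30 min, room temperature · Signal – luminescent substrate turnover signal · Read-out basis – activation factor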
ABCB6 inh MLPCN: ABCB6 transporter inhibitors, primary screen, K562-ABCB6 cells, flow cytometry, MLPCN library. 360,000 tested, 0.19% active. fluorescence ratio to DMSO, % at 10 µM. K562-ABCB6 porphyrin accumulation, 1 h; hits give low values;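 active means fluorescence ratio to DMSO below 75%, the collection mean minus 3 SD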;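 further: signal is porphyrin accumulated inside mitochondria; 100% equals median channel fluorescence of DMSO control wells; lower ratio means ABCB6 inhibition with less porphyrin fluorescence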
TNAP inh noacc: human TNAP enzyme inhibitors, primary screen, biochemical, luminescent, no phosphate acceptor, uHTS | 200,000 tested, 0.26% active | purified TNAP, CDP-star luminescence, 30 min | AID 1012, 2008 | Alkaline phosphatase, tissue-nonspecific isozyme (Homo sapiens), P05186 | inhibition, % at 20 µM;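 active means tissue-nonspecific alkaline phosphatase inhibition above about 50% at 20 µM in the single-dose screen, limit read from the data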;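 further: 0% = DMSO negative control and 100% = EDTA positive control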
TNAP inh hiacc: human TNAP enzyme inhibitors, primary screen, biochemical, luminescent, high phosphate acceptor level, uHTS | Alkaline phosphatase, tissue-nonspecific isozyme (Homo sapiens), P05186 | purified TNAP, CDP-star luminescence, 1 M DEA | 200,000 tested, 0.03% active | inhibition, % at 20 µM;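 active means over 50% inhibition of tissue-nonspecific alkaline phosphatase at 20 µM in the single-dose screen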;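 further: plate controls were DMSO wells for no effect and EDTA-quenched wells as full inhibition for full effect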
CHT PAM: CHT positive allosteric modulators, primary screen, cell-based, membrane potential dye, choline EC20; CHT-expressing cells; hits give high values; LV-AA mutant CHT in HEK293 cells; 310,000 tested, 0.49% active; High affinity choline transporter 1 (Homo sapiens), Q9GZV3; B-score at 10 µM; AID 488977, 2010;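 active means initial fluorescence not abnormally high and integrated response B-score, plate-corrected, over 3 SD above library mean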
Target sequence (Q9GZV3 whole entry, looked up): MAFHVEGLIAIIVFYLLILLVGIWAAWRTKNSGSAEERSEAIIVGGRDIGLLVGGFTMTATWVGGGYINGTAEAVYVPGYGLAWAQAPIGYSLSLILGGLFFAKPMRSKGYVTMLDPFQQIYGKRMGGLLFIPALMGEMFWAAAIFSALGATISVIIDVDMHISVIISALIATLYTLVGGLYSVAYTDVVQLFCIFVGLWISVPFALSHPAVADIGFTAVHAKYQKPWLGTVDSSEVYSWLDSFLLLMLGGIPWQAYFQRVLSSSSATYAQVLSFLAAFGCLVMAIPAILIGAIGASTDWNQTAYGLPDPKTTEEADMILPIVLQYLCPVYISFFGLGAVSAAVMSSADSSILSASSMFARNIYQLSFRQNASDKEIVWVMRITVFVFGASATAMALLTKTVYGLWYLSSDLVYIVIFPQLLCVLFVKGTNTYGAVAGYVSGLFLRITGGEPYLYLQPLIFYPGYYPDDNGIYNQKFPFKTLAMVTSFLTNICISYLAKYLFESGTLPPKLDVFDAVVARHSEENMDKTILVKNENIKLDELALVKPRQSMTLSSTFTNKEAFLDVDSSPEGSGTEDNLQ
CHT inh: inhibitors of human choline transporter CHT. High affinity choline transporter 1 (Homo sapiens), Q9GZV3. CHT-expressing cells, membrane potential dye, choline response; hits give low values. B-score at 10 µM. 310,000 tested, 0.86% active. AID 488975, 2010;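 active means B-score over 3 SD under the library average, and starting fluorescence ratio not unusually high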;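 further: choline stimulus applied at its EC90 after an EC20 pre-addition; B-score computed on integrated fluorescence ratio after choline addition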
CHT block conf: CHT inhibitors, confirmation, cell-based, membrane potential dye, duplicate | shares compounds with CHT inh | CHT-expressing cells, choline membrane potential dye; LV-to-AA substituted CHT, HEK293 cells | CHT activity remaining % of control (hits give low values), % at 10 µM | 2,400 tested, 70% active;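 active means choline transporter activity left, mean of duplicates at 10 µM, below buffer-only control mean minus 3 SD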;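 further: depolarization triggered by choline at its EC90 following an EC20 pre-addition; 0% = hemicholinium-3 full block and 100% = buffer-only control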
HEK293 MPD ctr: membrane potential effects in parental HEK293, counter-screen for CHT inhibitor project, cell-based, membrane potential dye. AID 493222, 2011. membrane potential ratio readout (active if shifted either direction beyond buffer ±3SD; no single direction) at 10 µM. shares compounds with CHT inh. 2,400 tested, 4% active. choline response; active = decrease or increase beyond buffer ±3SD;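 further: parental cells lack the transporter so any hit is non-specific; ratio is peak minus trough fluorescence over baseline after EC90 choline challenge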
* hit, by the source's call; i = inactive; . = not tested or not shown.

SMILES | TNAP act hi DEA | ABCB6 inh MLPCN | TNAP inh noacc | TNAP inh hiacc | CHT PAM | CHT inh | CHT block conf | HEK293 MPD ctr
Cc1nn(-c2ccccc2)c2[nH]c(=O)cc(C(F)(F)F)c12 | . | 93 | . | . | i | -5.2* | 37%* | i
CSc1ccccc1NC(=O)COC(=O)c1c[nH]c(=O)[nH]c1=O | . | 98 | . | . | i | i | . | .
Clc1cccc(-c2nc(-c3ccc(-c4nn[nH]n4)cc3)no2)c1 | . | 94 | . | . | . | . | . | .
C[n+]1ccccc1COc1ccc(C(C)(C)C)cc1 | 1.1 | 102 | -8 | -8 | i | -7.3* | 34%* | i
N#Cc1ccccc1COC(=O)c1cccnc1N | 1 | 96 | -5 | -2 | i | -5.7* | 65%* | i
Cc1ccc(SCc2cn3c(C)csc3n2)cc1 | 1 | 98 | -8 | 1 | i | i | . | .
Cc1sc[n+](CC(=O)c2ccc(Br)cc2)c1C | . | 101 | . | . | i | -13* | 24%* | i
CCCC(=O)NC(=S)Nc1cccc(NC(=O)c2ccccc2Cl)c1 | 1 | 96 | 9 | -2 | i | -12* | 14%* | i
N#C/C(=C(/O)c1ccccc1F)c1nc2cc(C(F)(F)F)ccc2s1 | 1 | 89 | -7 | -1 | i | -5.5* | 48%* | i
Cc1ccc(SC[C@H](C)CN2CC[C@H](C(C)(C)C)CCC2=O)cc1 | . | 97 | . | . | i | i | . | .
CCN(CC)CCCN(C(=O)c1ccco1)c1nc(-c2ccc(Cl)cc2)cs1 | . | 96 | . | . | i | -6.3* | 37%* | i
O=C(Nc1ccc(Cc2ccncc2)cc1)c1cc(F)c(F)cc1Cl | 1.1 | 104 | -11 | -6 | i | -8.5* | i | i
CC(Oc1ccc(Cl)cc1Cl)C(=O)Nc1ccc(S(=O)(=O)Nc2cnc3ccccc3n2)cc1 (configuration not stated) | 1 | . | 6 | 1 | i | -9.9* | 46%* | i
COc1ccc(OC)c(NC(=O)CSc2nc3ccccc3c(=O)n2CC2CCCO2)c1 (configuration not stated) | . | 97 | . | . | i | i | . | .
COc1cc(OC)cc(-c2noc([C@H]3C[C@H](O)[C@@H](CO)O3)n2)c1 | . | 97 | . | . | . | . | . | .
O=C(NC1CCCC1)C(c1cccnc1)N(CCc1ccccc1)C(=O)c1ccco1 (configuration not stated) | 1.1 | 99 | -10 | -6 | i | -6* | 55%* | i
CC(NCc1ccccc1O)c1ccccc1 (configuration not stated) | 1 | 101 | -13 | 0 | i | i | . | .
NS(=O)(=O)c1ccc(CCNC(=O)Nc2ccc(Cl)c(Cl)c2)cc1 | 1 | 100 | -7 | 3 | i | i | . | .
Cc1cc(NC(=O)CSc2ccc3nnc(-c4ccc(F)cc4)n3n2)no1 | 1 | 96 | 2 | -3 | i | i | . | .
CCCCn1c(SCC(=O)N2CCN(c3ccccc3)CC2)nc2ccsc2c1=O | 1.1 | 99 | -12 | -6 | i | -5.7* | i | i
Cc1ccc(NC(=S)Nc2ccc3[nH]c(=O)[nH]c3c2)cc1C | . | 96 | . | . | i | -6.9* | 63%* | i

Screens deposited in PubChem BioAssay by several laboratories.
